Results pooled from the literature.
pEC50, pIC50, pKd, pKi: −log10 of the molar value.
NPSR1: Neuropeptide S receptor (NPSR1, Homo sapiens, UniProt Q6W5P4)
NQO2: Ribosyldihydronicotinamide dehydrogenase [quinone] (NQO2, Homo sapiens, UniProt P16083)

N=c1c2c(ncn1-c1ccccc1)Oc1ccc3ccccc3c1C2c1ccccc1 (stereo not shown)  pIC50 (NPSR1; calcium signal; antagonist): 6.16
Nc1ncnc2c1ncn2[C@@H]1O[C@H](COP(=O)(O)OP(=O)(O)OP(=O)(O)O)[C@@H](O)[C@H]1O  pKd (dnaA (Escherichia coli, UniProt P03004); binding): 7.40
CCOC(=O)[C@@]12C[C@@H]1[C@@H](n1ccc3c(NCCc4ccccc4)nc(C#Cc4ccccc4)nc31)[C@H](O)[C@@H]2O  pKi (Sodium-dependent noradrenaline transporter (SLC6A2, Homo sapiens, UniProt P23975); ligand displacement; radioligand): 5.55
COc1ccc(-c2nsc(NC(=O)[C@@H]3C[C@H]3C)c2C)cc1  pEC50 (Metabotropic glutamate receptor 3 (GRM3, Homo sapiens, UniProt Q14832); calcium signal; agonist): < 4.60
COc1ccc(C2c3c(N)nc(Cc4ccccc4)nc3Oc3ccc4ccccc4c32)cc1OC (stereo not shown)  pIC50 (NPSR1; cAMP; antagonist; TR-FRET): 4.11
Cc1cnc(-c2ccc(-c3ccc(NC(=O)Nc4c(F)cc(F)cc4F)cc3F)c3c2C(=O)NC3)[nH]1  pKd (Dual specificity mitogen-activated protein kinase kinase 5 (MAP2K5, Homo sapiens, UniProt Q13163); binding; competition with immobilised ligand): 9.10
COc1cccc(C2c3c(ncn(-c4ccc(C#N)cc4)c3=N)Oc3ccc4ccccc4c32)c1 (stereo not shown)  pIC50 (NPSR1; cAMP; antagonist; TR-FRET): 5.26
CCN(CC)Cc1cc(Nc2ccnc3cc(Cl)ccc23)ccc1O  pKi (NQO2; enzyme activity; inhibitor): 3.80
Clc1ccc2c(c1)N(CCCN1CCN(CCCc3ccccc3)CC1)c1ccccc1S2  pKi (Trypanothione reductase (TPR, Trypanosoma cruzi, UniProt P28593); enzyme activity; inhibitor; absorbance): 6.48
COc1cccc(C2c3c(ncn(-c4cccc(Cl)c4)c3=N)Oc3ccc4ccccc4c32)c1 (stereo not shown)  pIC50 (NPSR1; cAMP; antagonist; TR-FRET): 4.81
CC(C)(C)c1cc(CN(C(=O)CN(Cc2ccc(Cl)cc2)S(=O)(=O)c2c(F)c(F)c(F)c(F)c2F)c2ccc(C(=O)O)c(O)c2)cc(C(C)(C)C)c1  pKi (Signal transducer and activator of transcription 1-alpha/beta (STAT1, Homo sapiens, UniProt P42224); cell-free assay; FP): < 4.22
Cc1cccc(Nc2ccccc2C(=O)O)c1C  pKi (NQO2; enzyme activity; inhibitor; absorbance): < 3.30
CC[C@H](C)[C@H](NC(=O)CN)C(=O)N[C@H](C(=O)N[C@@H](CC(N)=O)C(=O)N[C@H](C(=O)N[C@@H](CC(C)C)C(=O)N[C@@H](CCC(N)=O)C(=O)N[C@@H](CCCCN)C(=O)N[C@@H](Cc1ccc(O)cc1)C(=O)N[C@@H](Cc1ccc(O)cc1)C(=O)N[C@@H](CO)C(=O)N[C@@H](CCCNC(=N)N)C(=O)N[C@H](C(=O)N[C@@H](CCCNC(=N)N)C(=O)NCC(=O)NCC(=O)N[C@@H](CCCNC(=N)N)C(=O)N[C@H]1CSSC[C@@H](C(=O)N[C@@H](CO)C(=O)N[C@H](C(=O)N[C@@H](CCCNC(=N)N)C(=O)NCC(=O)N[C@@H](CCCNC(=N)N)C(=O)N[C@@H](CCCCN)C(=O)N[C@@H](CO)C(=O)N[C@@H](CO)C(=O)N[C@@H](CCCNC(=N)N)C(=O)N[C@@H](CCCNC(=N)N)C(=O)N[C@@H](CCCCN)C(=O)N[C@@H](CCCCN)C(N)=O)[C@@H](C)O)NC(=O)[C@H](CCCCN)NC(=O)CNC(=O)[C@H]([C@@H](C)CC)NC(=O)[C@H](CCC(N)=O)NC(=O)[C@H](CCC(=O)O)NC(=O)[C@H](CCC(=O)O)NC(=O)[C@H](CCCCN)NC(=O)[C@@H]2CCCN2C(=O)[C@H](CC(C)C)NC(=O)[C@H](CO)NC(=O)[C@H](CO)NC(=O)[C@H](CC(C)C)NC(=O)[C@H](C(C)C)NC(=O)[C@H](C)NC1=O)C(C)C)[C@@H](C)O)[C@@H](C)CC  pKi (Melanocortin receptor 4 (MC4R, Homo sapiens, UniProt P32245); ligand displacement in cells): 6.25
